# An excerpt weighted towards active compounds, which were near 1.9% of everything screened.
# NadD block = blocks S. aureus nicotinate mononucleotide adenylyltransferase. inhibition, % at 20 µM. purified NadD enzyme, colorimetric absorbance read-out. 360,000 tested, 0.78% active; in the data active = inhibition above about 26%
# Xi reactivation = reactivates the inactive X chromosome in mouse fibroblasts | activation, % at 7.58 µM | AID 743238 | 360,000 tested, 0.055% active | XiGFP mouse fibroblasts, % GFP-positive cells imaging, 3 d; cells co-treated with 5-aza-dC sensitizer; scaled so ellipticine positive control = 100%;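 active = mean normalized replicate activation at least 10% and every replicate at or above 10%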;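 also: 0% = median of on-plate neutral control wells and 100% = ellipticine 6 µM median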
#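 material = 68-5-11 XiGFP fibroblast line | medium = DMEM plus 5-aza-dC sensitizer | schedule = 3 days compound exposure | benchmarks = positive control ellipticine, 6 µM final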
# Rpn11 block = blocks the human proteasome subunit Rpn11; human 26S proteasome, Ub4-pepOG fluorescence polarization; 20S core pre-blocked with epoxomicin; inhibition, % at 20 µM; 360,000 tested, 0.59% active;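 active = inhibition at 20 µM, scaled to each plate's controls, above about 33%, limit read from the data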
# Target sequence (O00487 whole entry, looked up): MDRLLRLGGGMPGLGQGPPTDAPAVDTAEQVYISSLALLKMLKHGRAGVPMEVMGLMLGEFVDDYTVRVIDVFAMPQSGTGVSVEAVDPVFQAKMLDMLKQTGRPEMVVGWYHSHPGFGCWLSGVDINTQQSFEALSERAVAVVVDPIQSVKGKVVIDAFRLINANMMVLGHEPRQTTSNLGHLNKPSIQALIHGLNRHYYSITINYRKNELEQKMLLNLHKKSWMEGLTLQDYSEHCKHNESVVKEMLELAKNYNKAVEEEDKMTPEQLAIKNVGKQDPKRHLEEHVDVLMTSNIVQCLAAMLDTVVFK
# ABHD5-PLIN5 inh = ABHD5-PLIN5 protein interaction inhibition; Q00G26+Q8WTS1; Split G. princeps luciferase complementation, luminescence, 4 h; inhibition, % at 4 µM; 360,000 tested, 0.78% active;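 active = inhibition above the mean inhibition across every tested compound plus 3 SD, cut at about 22% in these data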;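 also: 0% = DMSO only wells and the 100% control is not disclosed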
# Rin1 Abl inh = blocks binding of human Rin1 to Abl. TR-FRET Rin1/Abl binding, biochemical. inhibition, % at 7.35 µM. 360,000 tested, 0.4% active; in the data active = inhibition above about 5%, passing the limit was not always enough
# ABHD5 PLIN5 conf = confirmation of human ABHD5-PLIN5 interaction inhibitors; shares compounds with ABHD5-PLIN5 inh; 2,200 tested, 67% active; biochemical ABHD5-PLIN5 interaction, luminescence; inhibition, % at 4 µM; in the data active = inhibition above about 23%;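 also: 0% = DMSO vehicle wells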
# HNF4 split-luc = active in HNF4 split-luciferase counter-screen for ABHD5-PLIN5 inhibitors. shares compounds with ABHD5-PLIN5 inh. HNF4 dimerization, luminescence, biochemical. inhibition, % at 4 µM. 2,200 tested, 77% active. AID 651674;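 active = mean inhibition across replicate wells exceeding the computed hit threshold, cut at about 13% in these data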;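 also: light from luciferase halves that rejoin when HNF4 fusion proteins dimerize; 0% = DMSO only wells and the 100% control is not given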
# An asterisk follows results filed as active; / = no result given.
SMILES,NadD block,Xi reactivation,Rpn11 block,ABHD5-PLIN5 inh,Rin1 Abl inh,ABHD5 PLIN5 conf,HNF4 split-luc
CC(C)c1nnc(NC(=O)CCS(=O)(=O)c2nc(-c3cccs3)cc(C(F)(F)F)n2)s1,4,/,4,37*,-6,76*,89*
CCCC#Cc1ccc2c(c1)O[C@@H](CN(C)C(=O)c1ccccn1)[C@H](C)CN([C@H](C)CO)S2(=O)=O,/,0,/,/,/,/,/
COc1ccc(/C=C/C(=O)c2ccc(C)c([N+](=O)[O-])c2)cc1O,-3,0,8,40*,2,80*,73*
N#C/C(=C/c1ccc(N2CCOCC2)o1)c1ccc(Cl)cc1,6,/,/,60*,0,52*,106*
COC1=CC(=O)C(C2CC(=O)c3c(O)cc(O)cc3O2)=CC1=O (stereo unspecified),3,0,1,29*,5,82*,93*
CC1(C(=O)Nc2cccc3cccnc23)CCN1Cc1ccc(-c2ccccc2)o1 (stereo unspecified),6,0,2,61*,-1,47*,73*
CC1(C)CC1C(=O)Nc1ccc([N+](=O)[O-])cc1Br (stereo unspecified),-7,/,4,-1,5,/,/
CO[C@@H]1CN(C)C(=O)c2ccc(NC(=O)Nc3ccccc3F)cc2OC[C@@H](C)N(C(=O)Nc2ccccc2F)C[C@H]1C,/,0,/,/,/,/,/
CCN(CC)C(=O)Cn1nc(-c2ccncc2)nc1SCC(=O)Nc1ccc(OC)cc1,-2,0,0,2,2,/,/
C[C@H](CO)N1C[C@H](C)[C@H](CN(C)S(C)(=O)=O)OCCCC[C@H](C)Oc2ccc(NS(=O)(=O)c3cccs3)cc2C1=O,/,-1,/,/,/,/,/
Cc1ccc(/C=N/N2CCN(C3c4ccccc4-c4ccccc43)CC2)o1,-4,0,-3,26*,0,8,13*
COc1ccccc1Nc1ccc(C(=O)NCc2cccs2)cn1,0,0,2,-5,-2,/,/
O=C(O)C1CC=CCC1C(=O)N1CCN(c2nc(-c3ccccc3)c3ccccc3n2)CC1 (stereo unspecified),10,/,6,10,2,/,/
O=C(N/N=C/c1ccc2c(c1)OCO2)c1cc(-c2ccccc2Cl)nc2ccccc12,-2,0,-2,0,3,/,/
C[C@@H]1CN([C@H](C)CO)S(=O)(=O)c2ccc(-c3ccccc3)cc2O[C@@H]1CN(C)C(=O)c1ccc2c(c1)OCO2,/,0,/,/,/,/,/
O=C(O)C[C@H]1C=C[C@H](NC(=O)c2ccccc2F)[C@H](CO)O1,/,0,/,/,/,/,/
Cc1[nH]n(-c2ccccc2)c(=O)c1C(C[N+](=O)[O-])c1ccc(F)cc1 (stereo unspecified),0,0,-3,-26,0,/,/
Cc1oc(-c2ccc(Cl)cc2)cc1C(=O)O,-3,3,2,-7,-4,/,/
CCCCCNC(=O)C(c1cc2ccccc2o1)n1c(=O)c(-c2ccco2)nc2ccccc21 (stereo unspecified),/,0,/,94*,/,85*,14*
COc1ccc2c3c([nH]c2c1)[C@H](CO)N(CC1CC1)CC31CN(C(=O)c2ccccc2)C1,/,0,/,/,/,/,/
COc1ccc(C2C(C(=O)Nc3ccccc3OC)=C(C)Nc3ncnn32)cc1 (stereo unspecified),-3,0,1,1,0,/,/
CC1CCN(S(=O)(=O)c2ccc(NC(=O)Cc3ccccc3)cc2)CC1,-6,/,8,33*,3,50*,-4
Cc1ccc(S(=O)(=O)N2CCCCC2)cc1NC(=O)Cn1ncc(Cl)c(Cl)c1=O,16,1,6,26*,-3,23*,14*
CCC(C)Oc1ccc(/C=C/c2[nH]c(=O)[nH]c(=O)c2[N+](=O)[O-])cc1OC (stereo unspecified),5,0,2,35*,7,77*,72*
CCNC(=O)C[C@H]1CC[C@@H]2[C@H](COC[C@@H](O)CN2C(=O)CC)O1,/,0,/,/,/,/,/
CC(=O)NC(CSC(CC(=O)c1ccco1)c1ccc(C)cc1)C(=O)O (stereo unspecified),-1,0,1,50*,1,40*,40*
C#CCOCCOCCOCCNc1nc(N2CCN(C(=O)Cn3cc(CCCCN)nn3)CC2)nc(N2CCN(C(=O)[C@H](CCCCN)n3cc(CCCC)nn3)CC2)n1,-6,0,4,5,0,/,/
CCCSc1nc(NCc2ccco2)c2c3c(sc2n1)COC(C)(C)C3,21,/,10,28*,-5,7,5
O=C(C[C@H]1CC[C@@H]2[C@H](COC[C@H](O)CN2C(=O)c2cccnc2)O1)NCc1ccccc1,/,0,/,/,/,/,/

# Screens: PubChem BioAssay, several laboratories
